In ChEMBL document CHEMBL1154102, “Nucleoside-amino acid conjugates: An alternative route to the design of ribonuclease A inhibitors” (Bioorg Med Chem, 2009):
Calls of active or inactive are those of the source. The rule behind the calls is not given here.

Experiments:
[1] = target: T1, Ribonuclease pancreatic (Bos taurus) (UniProt P61823); experiment: Inhibition of bovine pancreatic RNase A assessed as tRNA degradation at 0.92 mM after 6 hrs using ethidium bromide staining by agarose gel-based assay
T1 sequence (whole entry): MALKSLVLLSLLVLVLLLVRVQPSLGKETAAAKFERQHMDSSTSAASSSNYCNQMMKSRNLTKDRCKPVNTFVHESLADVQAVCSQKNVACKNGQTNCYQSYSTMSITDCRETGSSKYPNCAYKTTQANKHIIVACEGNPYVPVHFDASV
Method in brief: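 RNase A (0.66 µM stock) preincubated with varying volumes of compound (0.92 mM stock) 6 h at 37 °C. Aliquots mixed with tRNA (5.0 mg/ml) and glycerol/bromophenol blue sample buffer, 30 min further incubation, then run on 1.1% agarose in TAE pH 8.0. Undegraded tRNA seen by ethidium bromide staining under UV.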

[2] = target: T1, Ribonuclease pancreatic (Bos taurus); experiment: Inhibition of bovine pancreatic RNase A assessed as tRNA degradation at 0.50 mM after 2 hrs by precipitation assay
Method in brief: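 Bond precipitation method. RNase A with conjugate (1 mM stock) preincubated 2 h at 37 °C; aliquot added to tRNA (5 mg/ml) in Tris-HCl pH 7.5 with 5 mM EDTA and 0.5 mg/ml HSA, 30 min at 25 °C. Quenched with ice-cold 1.14 N perchloric acid/6 mM uranyl acetate, 30 min on ice, centrifuged; supernatant diluted, A260 compared to control.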

[3] = target: T1, Ribonuclease pancreatic (Bos taurus); experiment: Inhibition of bovine pancreatic RNase A at 5 uM by fluorescence assay
Method in brief: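 Fluorimetric titration, 1 cm cuvette, excitation 295 nm: 5 µM ligand in 20 mM phosphate pH 7.0 with 50 mM NaCl, RNase A added stepwise to a final 17.5 µM; change in emission intensity followed.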

[4] = target: T1, Ribonuclease pancreatic (Bos taurus); experiment: Inhibition of bovine pancreatic RNase A assessed as change in pKa of His-12 by NMR spectroscopy
Method in brief: (§1)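 RNase A H/D exchanged in D2O (50 °C, 20 min, lyophilized, three cycles), redissolved in D2O with 0.17 M NaCl and 0.5 mM DSS; ligand:enzyme molar ratio 5:1; pH* 3–8 set with DCl/NaOD, uncorrected. 1H NMR at 400 MHz, 22.5 °C, 100 scans, 2 s acquisition; His C-2 shifts vs DSS fitted to titration equations for pKa; pK2 used.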

[5] = target: T1, Ribonuclease pancreatic (Bos taurus); experiment: Inhibition of bovine pancreatic RNase A assessed as change in pKa of His-105 by NMR spectroscopy; method in brief: as §1
[6] = target: T1, Ribonuclease pancreatic (Bos taurus); experiment: Inhibition of bovine pancreatic RNase A assessed as change in pKa of His-119 by NMR spectroscopy; method in brief: as §1
Ribonuclease pancreatic = target: T2, Ribonuclease pancreatic (Bos taurus, UniProt P61823); experiment: Inhibition of bovine pancreatic RNase A by spectrophotometric assay
T2 sequence (P61823 whole entry): T1 sequence (whole entry)

With Cc1cn([C@H]2C[C@H](NC(=O)C(N)Cc3c[nH]c4ccccc34)[C@@H](CO)O2)c(=O)[nH]c1=O (stereo not given in full) the Activity [1] was “Active”, the Activity [2] was “Active” and the Activity [3] was “Active”.

In the case of Cc1cn([C@H]2C[C@H](NC(=O)C(N)CC(C)C)[C@@H](CO)O2)c(=O)[nH]c1=O (stereo not given in full), the Activity [4] is reported as “inactive”, the Activity [5] is reported as “inactive” and the Activity [6] is reported as “inactive”.

With Nc1ccn([C@@H]2O[C@H](CO)[C@@H](O)[C@H]2OP(=O)(O)O)c(=O)n1 the Ki (Ribonuclease pancreatic) was 7 µM.

For Cc1cn([C@H]2C[C@H](NC(=O)C(N)Cc3ccc(O)cc3)[C@@H](CO)O2)c(=O)[nH]c1=O (stereo not given in full), the Activity [1] was “Active”, the Activity [2] was “Active” and the Ki (Ribonuclease pancreatic) was 451 µM.
